Legend:
[1] = In vitro stability in mouse serum; assay type: in vitro ADME; details: room temperature, 24 h of incubation, iTLC, average of three independent samples
[2] = system: H446 cells; assay: Cellular uptake / binding ratio, H446 cells; assay type: cell-based, human
How it was run: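 Cells were grown in RPMI-1640 with 10% FCS at 37 °C and 5% CO2. Suspensions of 5 × 10^6 cells in PBS, in low-bind tubes, got 3.7 kBq and were agitated at 37 °C for 1, 3 or 6 h. Cells were then pelleted and rinsed twice with ice-cold PBS, and pellets and pooled supernatant/washes were gamma-counted. Parallel tubes held unlabeled peptide as blocker for nonspecific binding. Three independent experiments were run in triplicate.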

[3] = system: A549 cells; assay: In vitro cytotoxicity; assay type: cell-based, human; details: 24 h exposure, low-level SSTR2 A549 cells
[4] = system: H446 cells; assay: DNA damage, γH2AX imaging and Western blot, H446 cells; assay type: cell-based, human
How it was run: (§1)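 Cells (5 × 10^4/well) were exposed for 2 h to PBS, unlabeled peptide, free 211At or test compound (1.85, 3.7, 18.5, 37 kBq), then recovered 24 h in fresh medium. For imaging, cells were fixed, permeabilized and stained with mouse anti-γH2AX (1:800). For blotting, RIPA lysates (BCA-normalized) were run on 10% SDS-PAGE and transferred to PVDF. Blocking was 5% milk for 1 h, anti-γH2AX was applied at 4 °C for 12 h, with ECL detection and GAPDH as loading control.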

[5] = system: A549 cells; assay: DNA damage, γH2AX imaging and Western blot, A549 cells; assay type: cell-based, human
How it was run: as §1

[6] = Biodistribution in SCLC tumor-bearing BALB/c nude mice; assay type: in vivo
How it was run: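 H446 cells (1 × 10^7 in 0.2 mL PBS) implanted subcutaneously in left shoulder of male nude mice, 4–5 weeks, 20 ± 1 g. 211At-labelled test compound or free 211At (1110 kBq each) given in parallel via tail vein, n = 4 per group. Killed at 1, 3, 6, 12, 24 h. Tumor, main tissues and whole blood weighed and gamma-counted. Values as %ID/g (thyroid %ID/organ), mean ± s.d.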

[7] = system: SCLC tumors (H446); assay: Therapeutic efficacy against SCLC; assay type: in vivo, BALB/c nude mice; details: for tumor growth compared with the PBS control group: n = 6–10
How it was run: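 Xenografts were s.c. H446 (1 × 10^7 cells) in male BALB/c nude mice, randomized 2 weeks post-inoculation. Tumor size and weight were tracked for 30 days (n = 6–10), and tumor volumes were analysed by one-way ANOVA. At day 30, formalin-fixed tumors had H&E and γH2AX immunofluorescence.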

[8] = Adverse effects in SCLC tumor-bearing mice; assay type: in vivo, BALB/c nude mice
How it was run: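 H446 cells (1 × 10^7 in 0.2 mL PBS) were implanted s.c. in the left shoulder of male BALB/c nude mice aged 4–5 weeks (20 ± 1 g). Mice were randomized at 2 weeks and given i.v. tail-vein PBS, unlabeled peptide 5 mg/kg, or test compound (370 kBq, 1110 kBq, or 370 kBq on days 0, 3 and 7). Body weight was followed for 30 days. Blood counts were taken on days 14 and 28 (n = 4). ALT, AST, BUN and Cr were measured on day 28. Liver, spleen, kidney, stomach and lung were H&E-stained at day 30.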

[9] = system: SCLC tumors (H446); assay: MHC-I and calreticulin expression in SCLC tumors; assay type: in vivo, BALB/c nude mice; details: 1110 kBq administration group, day 1, 4, and 8
How it was run: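 In nude mice bearing s.c. H446 tumors, test compound was given i.v. as 1110 kBq once or 370 kBq on days 0, 3 and 7, with PBS controls. Tumors were examined on days 1, 4 and 8 after treatment. MHC-I and calreticulin were stained by immunohistochemistry per manufacturer's instructions, and expression was quantified. Three independent experiments were run in triplicate, reported as mean ± s.d.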

[10] = groups A, D (1110 kBq) and E (3 × 370 kBq), day 30
[11] = groups D (1110 kBq) and E (3 × 370 kBq), day 30

Q: With “N-succinimidyl-3-[^211At]astatobenzoate-Oct [[^211At]SAB-Oct]” as the substance, how does the “radiochemical purity (RCP) after incubation in mouse serum” value [1] read?
A: 93%

Q: What about the “binding ratio to H446 cells in comparison to A549 cells” value ([2]; 5 × 10^6 cells in PBS, 3.7 kBq, 37 °C, 1, 3 and 6 h, gamma counter, triplicate) of the same substance?
A: significantly higher

Q: And the “binding ratio to H446 cells with Oct block” value ([2]; 100-fold excesses of unlabeled Oct as blocking agent)?
A: markedly decreased

Q: What about the “in vitro cytotoxicity to A549 cells” value [3] of the same substance?
A: specifically killed SSTR2-positive SCLC cells but not low-level SSTR2 A549 cells

Q: And the “γH2AX protein, Western blot, H446 cells” value ([4]; 1.85, 3.7, 18.5, or 37 kBq)?
A: visually increased

Q: What about the “level of γH2AX in H446 cells compared to PBS” value ([4]; 18.5 and 37 kBq, ****P < 0.001) of the same substance?
A: distinct dose-dependent increase

Q: What about the “γH2AX protein expression, Western blot, A549 cells” value ([5]; 1.85, 3.7, 18.5, or 37 kBq) of the same substance?
A: slightly expressed only when the dose reached 18.5 or 37 kBq

Q: And the “level of γH2AX in A549 cells compared to PBS” value ([5]; 37 kBq, ***P < 0.001, still much lower than in H446)?
A: slightly higher

Q: And the “uptake in the lung and intestines” value ([6]; 1110 kBq i.v.)?
A: physiologically high uptake

Q: What about the “radioactivity uptake in the thyroid” value ([6]; 1110 kBq i.v., 1 to 24 h) of the same substance?
A: low radioactivity uptake

Q: And the “stomach uptake at 1 h postinjection” value ([6]; 1110 kBq i.v., 1 h, n = 4, mean ± s.d., gamma counter)?
A: 17.99 ± 19.65 % ID/g

Q: And the maximum tumor uptake ([6]; 1110 kBq i.v., 3 h postinjection, n = 4, mean ± s.d.)?
A: 11.46 ± 4.35 % ID/g

Q: What about the “radioactivity in all tissues after 24 h” value ([6]; 1110 kBq i.v., 24 h) of the same substance?
A: Low levels of radioactivity

Q: What about the “stomach uptake at 24 h” value ([6]; 1110 kBq i.v., 24 h, n = 4, mean ± s.d.) of the same substance?
A: 2.87 ± 0.86 % ID/g

Q: What about the deastatination in vivo ([6]; observed in the spleen, lung, and stomach) of the same substance?
A: slight deastatination

Q: What about the “tumor cell necrosis in H&E assay” value ([7]; 1110 kBq, day 30, compared with PBS and unlabeled octreotide groups) of the same substance?
A: highest cell necrosis

Q: And the “clusters of γH2AX foci in dissected tumors” value ([7]; 1110 kBq, day 30 after injection)?
A: still visible

Q: And the “tumor growth compared with the PBS control group” value ([7]; group C, single i.v. injection 370 kBq, monitored 30 days)?
A: significantly inhibited

Q: What about the “tumor growth compared with the PBS control group” value ([7]; group D, single i.v. injection 1110 kBq, monitored 30 days) of the same substance?
A: significantly inhibited

Q: And the “tumor growth compared with the PBS control group” value ([7]; group E, 3 times 370 kBq on days 0, 3, and 7, monitored 30 days)?
A: significantly inhibited

Q: And the “liver or kidney biochemical function” value ([8]; 1110 kBq)?
A: did not significantly alter

Q: What about the “leukocytopenia or weight loss” value ([8]; 1110 kBq doses) of the same substance?
A: not observed

Q: And the leukocytopenia ([8]; 1110 kBq group, day 28)?
A: No leukocytopenia

Q: What about the Bun values ([8]; 1110 kBq, day 28, P > 0.05) of the same substance?
A: trend of decreased Bun values

Q: And the “blood cells (leukocyte, lymphocyte, thrombocyte, erythrocyte counts, hematocrit, hemoglobin)” value ([8]; day 14 and day 28 postinjection, 1110 kBq or multiple dosing, n = 4)?
A: no significant change

Q: What about the “difference in ALT and AST concentrations between each group” value ([8]; day 28, P > 0.05, groups A–E) of the same substance?
A: not significant

Q: And the “difference in Bun and Cr concentrations between treatments” value ([8]; day 28, P > 0.05, groups A–E)?
A: not significant

Q: And the “liver H&E” value [8, 10]?
A: No obvious morphological difference

Q: What about the “lung H&E” value [8, 10] of the same substance?
A: no obvious abnormalities

Q: And the “kidney H&E” value [8, 11]?
A: brush border of a few renal tubular epithelial cells was slightly exfoliated

Q: And the “stomach H&E” value [8, 11]?
A: mild exfoliation of extensive mucosal epithelium

Q: And the “expression of MHC-I and calreticulin in tumor over time” value [9]?
A: first increasing and then decreasing

Reference: paper PMC10630944 (Molecular Pharmaceutics, 2023)
